From ChEMBL document CHEMBL3779764, “Identification and Structure-Activity Relationships of Diarylhydrazides as Novel Potent and Selective Human Enterovirus Inhibitors” (J Med Chem, 2016)
The source made the active and inactive calls. The rule behind the calls is not given here.

Legend:
Coxsackievirus B5 = test: Antiviral activity against Human coxsackievirus B5 infected in african green monkey Vero cells after 24 to 36 hrs by MTS-based CPE reduction assay; assay type: functional, organism-based; conditions: Enterovirus B
How it was run: (§1)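 Vero cells infected with the coxsackievirus B serotype in the presence of serial compound dilutions. CPE reduction read by MTS/PMS absorbance at 498 nm after 24-36 h at 37 °C. EC50 is the concentration giving 50% CPE inhibition. Mean ± standard deviation of at least three independent experiments.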

Enterovirus A71 [1] = test: Antiviral activity against Enterovirus 71 infected in human RD cells after 24 to 36 hrs by MTS-based CPE reduction assay; assay type: functional, organism-based; conditions: Enterovirus A, RD; read-out: EC50
How it was run: (§2)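 RD cells given serial compound dilutions with EV71. Incubated at 37 °C for 24-36 h until full CPE in the virus control. Viability read by MTS/PMS at 498 nm. EC50 is the concentration giving 50% inhibition of virus-induced CPE. At least three independent experiments.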

[2] = Cytotoxicity against african green monkey Vero cells assessed as reduction in cell viability after 24 to 36 hrs by MTS-based CPE reduction assay; conditions: chlorocebus sabaeus
How it was run: (§3)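 Noninfected Vero or RD cells exposed to serial compound dilutions under the CPE-assay conditions (37 °C, 24-36 h). Viability measured by MTS/PMS absorbance at 498 nm. CC50 is the concentration causing 50% death of noninfected cells.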

Coxsackievirus B2 = test: Antiviral activity against Human coxsackievirus B2 infected in african green monkey Vero cells after 24 to 36 hrs by MTS-based CPE reduction assay; assay type: functional, organism-based; conditions: Enterovirus B; how it was run: as §1
[3] = Selectivity index, ratio of CC50 for human RD cells to EC50 for Enterovirus 71; assay type: toxicity, cell-based; conditions: read-out: Ratio CC50/EC50
How it was run: (§4)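 Selectivity index is CC50/EC50, both taken from MTS-based CPE reduction assays in the same cell line (Vero or RD).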

RD [4] = test: Cytotoxicity against human RD cells assessed as reduction in cell viability after 24 to 36 hrs by MTS-based CPE reduction assay; assay type: functional; how it was run: as §3
Coxsackievirus B6 = test: Antiviral activity against Human coxsackievirus B6 infected in african green monkey Vero cells after 24 to 36 hrs by MTS-based CPE reduction assay; assay type: functional, organism-based; conditions: Enterovirus B; how it was run: as §1
Coxsackievirus B4 = test: Antiviral activity against Human coxsackievirus B4 infected in african green monkey Vero cells by after 24 to 36 hrs MTS-based CPE reduction assay; assay type: functional, organism-based; conditions: Enterovirus B; how it was run: as §1
Enterovirus A71 [5] = test: Antiviral activity against Human enterovirus 71 infected in monkey African green Vero cells by MTS-based CPE reduction assay; assay type: functional, organism-based; conditions: Enterovirus A, Vero; read-out: EC50
How it was run: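 Vero cells (5 × 10^5) seeded, then given serial compound dilutions plus 100 TCID50 EV71. Incubated at 37 °C for 24-36 h until complete CPE in the virus-infected, compound-free control. Viability read by MTS/PMS at 498 nm. EC50 is the concentration inhibiting virus-induced CPE by 50%. At least three repeats.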

Coxsackievirus B1 = test: Antiviral activity against Human coxsackievirus B1 infected in african green monkey Vero cells after 24 to 36 hrs by MTS-based CPE reduction assay; assay type: functional, organism-based; conditions: Enterovirus B; how it was run: as §1
Coxsackievirus B3 = test: Antiviral activity against Human coxsackievirus B3 infected in african green monkey Vero cells after 24 to 36 hrs by MTS-based CPE reduction assay; assay type: functional, organism-based; conditions: Enterovirus B; how it was run: as §1
[6] = Selectivity index, ratio of CC50 for african green monkey Vero cells to EC50 for Enterovirus 71; assay type: toxicity, cell-based; conditions: read-out: Ratio CC50/EC50; how it was run: as §4
Enterovirus A71 [7] = test: Antiviral activity against Human enterovirus 71 infected in human RD cells assessed as reduction in virus titer measured during single replication cycle by virus titer assay; assay type: functional, organism-based
How it was run: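 RD cells (5 × 10^4 per well) cultured at 37 °C, 5% CO2. Next day, treated with compound at 0.00042-33.3 µg/mL in 10% FBS, 0.5% DMSO. After 2 h, infected with EV71 at MOI 1. Supernatants serially diluted 10^-1 to 10^-8 onto fresh cells. CPE scored at 72 hpi; TCID50 calculated by Reed-Muench.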

RD [8] = test: Inhibition of human enterovirus 71 capsid assessed as reduction in viral replication at early stages infected in human RD cells at 0.05 ug/ml; assay type: cell-based; conditions: Enterovirus A71
How it was run: (§5)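 Time-of-addition test in RD cells infected with EV71 at MOI 0.01. Compound was added at set times relative to infection (0.05 or 20 µg/mL).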

RD [9] = test: Cytotoxicity against human RD cells infected with human enterovirus 71 measured during a single replication cycle; assay type: cell-based
Enterovirus A71 [10] = test: Induction of stabilization of Human enterovirus 71 capsid protein assessed as increase in temperature for achieving equal staining of viral genome at 5 ug/ml by SYBR green fluorescent assay
How it was run: (§6)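 SYBR green I and II added at 3× with RNase inhibitor at 1 U/µL. Mixture heated 37–70 °C in 1 °C steps, 2 min each, then cooled to 36 °C for 2 min while fluorescence was read.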

Enterovirus A71 [11] = test: Antiviral activity against Human enterovirus 71 infected in human RD cells after 24 to 36 hrs; assay type: functional, organism-based; conditions: Enterovirus A; how it was run: as §2
RD [12] = test: Inhibition of human enterovirus 71 capsid assessed as reduction in viral replication at early stages infected in human RD cells at 20 ug/ml; assay type: cell-based; conditions: Enterovirus A71; how it was run: as §5
Enterovirus A71 [13] = test: Induction of stabilization of Human enterovirus 71 capsid protein assessed as increase in temperature for achieving equal staining of viral genome at 50 ug/ml by SYBR green fluorescent assay; how it was run: as §6

Row | Structure (SMILES) | EC50 (Coxsackievirus B5) [nM] | EC50 (Enterovirus A71 [1]) [nM] | CC50 [2] [nM] | EC50 (Coxsackievirus B2) [nM] | selectivity ratio [3] | CC50 (RD [4]) [nM] | EC50 (Coxsackievirus B6) [nM] | EC50 (Coxsackievirus B4) [nM] | EC50 (Enterovirus A71 [5]) [nM] | EC50 (Coxsackievirus B1) [nM] | EC50 (Coxsackievirus B3) [nM] | selectivity ratio [6] | Activity (Enterovirus A71 [7]) | inhibition (RD [8]) | Activity (RD [9]) | Activity (Enterovirus A71 [10]) | EC50 (Enterovirus A71 [11]) [nM] | inhibition (RD [12]) | Activity (Enterovirus A71 [13])
1 | CC(C)S(=O)(=O)n1c(N)nc2ccc(/C(=N/O)c3ccccc3)cc21 [ENVIROXIME] | 120 | 240 | > 223000 | 150 | > 950 | > 223000 | 100 | > 186000 | 150 | 750 | 2480 | > 1490 |  |  |  |  |  |  | 
2 | CN(C)c1ccc(C(=O)NNc2c(Cl)cccc2Cl)cc1 | 2270 | 30 | > 247000 | 0.9 | > 8230 | > 247000 | 940 | 2570 | 20 | 1.3 | 950 | > 12300 | Active | Active | Non-toxic | Active |  |  | 
3 | O=C(c1cccs1)N(Cc1ccc(Br)cc1)c1ccc(F)cc1 |  |  |  |  |  |  |  |  |  |  |  |  |  |  |  |  | 1420 |  | 
4 | Cc1cc(CCCCCCCOc2ccc(C3=NCCO3)cc2)on1 [DISOXARIL] |  | 15300 | 148000 |  | 10.9 | 167000 |  |  | 19500 |  |  | 7.6 |  |  |  |  |  | Active | Active
5 | CC(C)(C)c1ccc(C(=O)NNc2c(Br)cccc2Br)cc1 | 980 | 290 | > 188000 | 1570 | > 641 | > 188000 | 920 | 6520 | 80 | 2610 | 870 | > 2350 |  |  |  |  |  |  | 
6 | Cc1cccc(C)c1NNC(=O)c1ccc(C(C)(C)C)cc1 | 3190 | 420 | 166000 | 1.6 | 454 | 188000 | 560 | 5620 | 170 | 1.6 | 90 | 978 |  |  |  |  |  |  | 
7 | CN(C)c1ccc(C(=O)NNc2c(Br)cccc2Br)cc1 | 60 | 70 | > 194000 | 0.5 | > 2930 | > 194000 | 20 | 340 | 30 | 5 | 30 | > 6460 |  |  |  |  |  |  | 
